Measurements reported in ChEMBL document CHEMBL4321868, “Scaffold Simplification Strategy Leads to a Novel Generation of Dual Human Immunodeficiency Virus and Enterovirus-A71 Entry Inhibitors” (J Med Chem, 2020).
pEC50, pIC50: −log10 of the molar value. The source made the active and inactive calls. No cut-off for these calls is given here.

Key:
[1] = Selectivity ratio of EC50 for Enterovirus A 71 BrCr infected in human RD cells to EC50 for Enterovirus A 71 genotype B2 11316 infected in human RD cells; type: functional
Enterovirus A71 [2] = assay: Antiviral activity against Enterovirus A 71 BrCr infected in human RD cells assessed as reduction in viral RNA level at 20 uM administered at onset of infection measured 8 hrs post-infection by RT-qPCR analysis relative to control; type: functional, strain BRCR; set-up: scale not given: the % may be the effect or the level left
Enterovirus A71 [3] = assay: Antiviral activity against Enterovirus A 71 BrCr infected in human RD cells assessed as reduction in viral RNA level at 20 uM preincubated for 1 hr followed by viral infection and measured 8 hrs post-infection by RT-qPCR analysis relative to control; type: functional, strain BRCR; set-up: scale not given: the % may be the effect or the level left
Method in brief: (§1)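 RD cells grown to confluence; compound at 20 μM in 2% FBS medium added 1 h before or 1, 2, 4 h after EV-A71 BrCr infection (MOI 1). Pirodavir 20 μM as entry-inhibitor reference; infected untreated cells as controls. At 8 h post-infection, intracellular RNA isolated and viral RNA quantified by RT-qPCR.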

Enterovirus A71 [4] = assay: Antiviral activity against Enterovirus A 71 BrCr harboring VP1 S184T/P246S mutant infected in human RD cells assessed as reduction in virus-induced cytopathic effect preincubated for 1 day followed by viral infection and measured after 3 days by MTS/PMS method; type: functional, organism-based, strain BRCR
Enterovirus A71 [5] = assay: Antiviral activity against Enterovirus A71 genotype C2 H08300 461812 infected in human RD cells assessed as reduction in virus-induced cytopathic effect preincubated for 1 day followed by viral infection and measured after 3 days by MTS/PMS method; type: functional, organism-based; conditions: Enterovirus A, genotype C2 H08300 461812, RD
Method in brief: (§2)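 RD cells seeded in 96-well plates; next day serial compound dilutions plus virus at low MOI added. Incubation at 37 °C, 5% CO₂ until full CPE in untreated infected controls (3 days). CC50 from uninfected treated cells in the same setup; SI = CC50/EC50.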

[6] = system: Human immunodeficiency virus 1; assay: Antiviral activity against HIV1 3B infected in human MT4 cells assessed as reduction in p24 production at 20 uM incubated for 1 hr prior to viral infection followed by compound washout and measured 8 hrs post-infection by ELISA; type: functional, organism-based
RD [7] = assay: Cytotoxicity against human RD cells assessed as adverse effect on cell; type: cell-based
Enterovirus A71 [8] = assay: Antiviral activity against Enterovirus A 71 BrCr harboring VP1 S184T mutant infected in human RD cells assessed as reduction in virus-induced cytopathic effect preincubated for 1 day followed by viral infection and measured after 3 days by MTS/PMS method; type: functional, organism-based, strain BRCR
[9] = system: Human immunodeficiency virus 1; assay: Antiviral activity against HIV1 3B infected in human MT4 cells assessed as reduction in p24 production at 20 uM administered at onset of infection measured 8 hrs post-infection by ELISA; type: functional, organism-based
[10] = system: Human immunodeficiency virus 2; assay: Antiviral activity against HIV-2 ROD infected in human MT4 cells assessed as reduction in virus-induced cytopathic effect preincubated for 30 mins followed by viral infection and measured after 5 days by MTS assay; conditions: Human immunodeficiency virus 2, ISOLATE ROD
Enterovirus A71 [11] = assay: Antiviral activity against Enterovirus A 71 BrCr infected in human RD cells assessed as reduction in viral RNA level at 20 uM treated 1 to 4 hrs post-infection and measured 8 hrs post-infection by RT-qPCR analysis; type: functional, strain BRCR; set-up: scale not given: the % may be the effect or the level left; method in brief: as §1
Enterovirus A71 [12] = assay: Antiviral activity against Enterovirus A 71 BrCr harboring VP1 P246S mutant infected in human RD cells assessed as reduction in virus-induced cytopathic effect preincubated for 1 day followed by viral infection and measured after 3 days by MTS/PMS method; type: functional, organism-based, strain BRCR
RD [13] = assay: Cytotoxicity against human RD cells assessed as induction of cell morphological changes; type: cell-based
Enterovirus A71 [14] = assay: Antiviral activity against Enterovirus A71 genotype B2 11316 infected in human RD cells assessed as reduction in virus-induced cytopathic effect preincubated for 1 day followed by viral infection and measured after 3 days by MTS/PMS method; type: functional, organism-based; conditions: Enterovirus A, genotype B2 11316, RD; method in brief: as §2
[15] = Selectivity index, ratio of CC50 for human RD cells to EC50 for Enterovirus A71 BrCr infected in human RD cells; type: toxicity, cell-based; conditions: read-out: Ratio CC50/EC50; method in brief: as §2
Enterovirus A71 [16] = assay: Antiviral activity against Enterovirus A71 genotype B5 TW/70902/08 infected in human RD cells assessed as reduction in virus-induced cytopathic effect preincubated for 1 day followed by viral infection and measured after 3 days by MTS/PMS method; type: functional, organism-based; conditions: Enterovirus A, genotype B5 TW/70902/08, RD; method in brief: as §2
[17] = target: Envelope glycoprotein gp160 (Human immunodeficiency virus 1) (UniProt Q6QLK5); assay: Binding affinity to recombinant HIV1 3B gp120 by SPR analysis
[18] = system: Human immunodeficiency virus 1; assay: Antiviral activity against HIV1 NL4.3 infected in human MT4 cells assessed as reduction in virus-induced cytopathic effect preincubated for 30 mins followed by viral infection and measured after 5 days by MTS assay; type: functional, organism-based; conditions: Human immunodeficiency virus 1, NL4.3, MT4
Enterovirus A71 [19] = assay: Antiviral activity against Enterovirus A 71 BrCr infected in human RD cells assessed as reduction in virus-induced cytopathic effect preincubated for 1 day followed by viral infection and measured after 3 days by MTS/PMS method; type: functional, organism-based; conditions: strain BRCR
Method in brief: as §2, with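 “days). Viability read by MTS/PMS; EC50 as 50% inhibition of virus-induced death from dose-response curves.” for “days).”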

[20] = Selectivity index, ratio of CC50 for human MT4 cells to EC50 for HIV-1 NL4.3 infected in human MT4 cells
HeLa = assay: Binding affinity to capsid protein VP1 five fold axis in Enterovirus A71 genotype B2 11316 infected in human HeLa cells at 20 uM measured after 1 hr by cryo-electron microscopic analysis; type: cell-based
[21] = Cytotoxicity against human MT4 cells assessed as reduction in cell viability measured after 5 days by MTS/PES assay; type: cell-based
Method in brief: (§3)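 MT-4 cells (RPMI-1640, 10% FCS, 1% L-glutamine) pre-incubated 30 min at 37 °C with compound, then infected with HIV-1 NL4.3 or HIV-2 ROD according to stock TCID50. After 5 days, CPE scored microscopically and viability read by MTS/PES at A490 to derive EC50; cytotoxicity measured by MTS/PES at 5 days in the same cells. SI = CC50/EC50. Mean ± S.D. of at least 3 experiments.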

[22] = Selectivity index, ratio of CC50 for human MT4 cells to EC50 for HIV1 NL4.3 infected in human MT4 cells; type: toxicity, cell-based; conditions: read-out: Ratio CC50/EC50; method in brief: as §3
[23] = Selectivity ratio of EC50 for Enterovirus A 71 BrCr infected in human RD cells to EC50 for Enterovirus A 71 genotype C4 TW/1956/05 infected in human RD cells; type: functional
[24] = target: Envelope glycoprotein gp160 (Human immunodeficiency virus 1) (UniProt Q6QLK5); assay: (§4) Inhibition of biotinylated-heparin binding to recombinant HIV1 3B gp120 by SPR analysis
Method in brief: (§5)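 SPR at 25 °C in PBS with 5% DMSO, 0.005% Tween20, pH 7.4. Minimally biotinylated heparin captured (880 RU) on streptavidin chip. Recombinant HIV-1 IIIB gp120 (10 nM) alone or premixed with a compound concentration range injected 2 min at 10 μl/min; regenerated with 1 M NaCl/10 mM NaOH. Double-referenced; RU converted to % inhibition vs gp120 alone; nonlinear fit, three experiments.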

[25] = target: Envelope glycoprotein gp160 (Human immunodeficiency virus 1, UniProt Q6QLK5); assay: as §4; method in brief: as §5
Enterovirus A71 [26] = assay: Antiviral activity against Enterovirus A71 genotype C4 TW/1956/05 infected in human RD cells assessed as reduction in virus-induced cytopathic effect preincubated for 1 day followed by viral infection and measured after 3 days by MTS/PMS method; type: functional, organism-based; conditions: Enterovirus A, genotype C4 TW/1956/05, RD; method in brief: as §2

Sequence of Envelope glycoprotein gp160 (Human immunodeficiency virus 1) (Q6QLK5 1-814): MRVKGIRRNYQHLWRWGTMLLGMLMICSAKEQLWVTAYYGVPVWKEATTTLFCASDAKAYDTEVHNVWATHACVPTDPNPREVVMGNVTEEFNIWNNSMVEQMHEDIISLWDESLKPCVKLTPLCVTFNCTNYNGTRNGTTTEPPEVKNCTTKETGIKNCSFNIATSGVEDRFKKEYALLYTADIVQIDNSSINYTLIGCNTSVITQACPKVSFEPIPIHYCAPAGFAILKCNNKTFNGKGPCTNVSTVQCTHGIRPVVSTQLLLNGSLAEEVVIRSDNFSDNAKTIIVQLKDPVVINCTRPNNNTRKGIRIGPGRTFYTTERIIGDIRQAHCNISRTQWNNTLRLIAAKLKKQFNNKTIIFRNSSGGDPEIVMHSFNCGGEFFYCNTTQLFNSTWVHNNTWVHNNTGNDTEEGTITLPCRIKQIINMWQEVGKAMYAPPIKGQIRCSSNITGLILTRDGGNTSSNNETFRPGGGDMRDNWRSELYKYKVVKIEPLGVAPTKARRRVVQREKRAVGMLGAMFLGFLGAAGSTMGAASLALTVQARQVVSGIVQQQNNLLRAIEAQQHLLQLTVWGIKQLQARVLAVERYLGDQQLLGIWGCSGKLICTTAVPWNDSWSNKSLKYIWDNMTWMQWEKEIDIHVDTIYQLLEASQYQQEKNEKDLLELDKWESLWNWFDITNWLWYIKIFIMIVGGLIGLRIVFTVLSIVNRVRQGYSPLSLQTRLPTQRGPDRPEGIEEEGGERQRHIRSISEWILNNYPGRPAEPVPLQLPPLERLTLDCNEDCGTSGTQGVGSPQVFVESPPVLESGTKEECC
Sequence of Envelope glycoprotein gp160 (Q6QLK5 whole entry): as the sequence (Q6QLK5 1-814) above

## O=C(CCC(CCC(=O)NC(Cc1c(-c2cc(C(=O)O)cc(C(=O)O)c2)[nH]c2ccccc12)C(=O)O)(CCC(=O)NC(Cc1c(-c2cc(C(=O)O)cc(C(=O)O)c2)[nH]c2ccccc12)C(=O)O)[N+](=O)[O-])NC(Cc1c(-c2cc(C(=O)O)cc(C(=O)O)c2)[nH]c2ccccc12)C(=O)O (stereo not drawn)
[1]
  Ratio EC50: 2
Enterovirus A71 [2]
  Activity: 100%
Enterovirus A71 [3]
  Activity: 100%
Enterovirus A71 [4]
  pEC50: 5.66
Enterovirus A71 [5]
  pEC50: 7.24
[6]
  Activity: Active
RD [7]
  Activity: Non-Toxic
Enterovirus A71 [8]
  pEC50: 5.63
[9]
  Activity: Active
[10]
  pEC50: 6.20
Enterovirus A71 [11]
  Activity: 0%
Enterovirus A71 [12]
  pEC50: 5.71
RD [13]
  Activity: Non-Toxic
Enterovirus A71 [14]
  pEC50: 6.75
[15]
  selectivity ratio: > 203
Enterovirus A71 [16]
  pEC50: 7.09
[17]
  Activity: Dose-dependent effect
[18]
  pEC50: 6.57
Enterovirus A71 [19]
  pEC50: 6.46
  EC90: 550 nM
[20]
  selectivity ratio: > 370
HeLa
  Activity: Active
[21]
  CC50 at 120 h: > 100000 nM
[22]
  selectivity ratio: > 370
[23]
  Ratio EC50: 9
[24]
  inhibition: Dose-dependent effect
[25]
  pIC50: 6.01
Enterovirus A71 [26]
  pEC50: 7.42
